Molecular target: Metabotropic glutamate receptor 1 (Homo sapiens) (UniProt Q13255)
Experiment: Antagonist activity against mGlu1-alpha receptor in chinese hamster ovary cells using secondary messanger assay determined
Type: functional, cell-based
Conditions: Cricetulus griseus
How it was run: (§1)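 Cloned mGluRs measured with second-messenger assays; group I (mGlu1α, mGlu5α), mGlu2 and mGlu4α tested. Compounds tested for agonist and antagonist activity at 1 mM unless otherwise stated. Mean ± SEM of at least two independent results; some values estimated from partial concentration–response curves.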

Chain of Metabotropic glutamate receptor 1 (Homo sapiens) (Q13255 19-1194 limits assumed): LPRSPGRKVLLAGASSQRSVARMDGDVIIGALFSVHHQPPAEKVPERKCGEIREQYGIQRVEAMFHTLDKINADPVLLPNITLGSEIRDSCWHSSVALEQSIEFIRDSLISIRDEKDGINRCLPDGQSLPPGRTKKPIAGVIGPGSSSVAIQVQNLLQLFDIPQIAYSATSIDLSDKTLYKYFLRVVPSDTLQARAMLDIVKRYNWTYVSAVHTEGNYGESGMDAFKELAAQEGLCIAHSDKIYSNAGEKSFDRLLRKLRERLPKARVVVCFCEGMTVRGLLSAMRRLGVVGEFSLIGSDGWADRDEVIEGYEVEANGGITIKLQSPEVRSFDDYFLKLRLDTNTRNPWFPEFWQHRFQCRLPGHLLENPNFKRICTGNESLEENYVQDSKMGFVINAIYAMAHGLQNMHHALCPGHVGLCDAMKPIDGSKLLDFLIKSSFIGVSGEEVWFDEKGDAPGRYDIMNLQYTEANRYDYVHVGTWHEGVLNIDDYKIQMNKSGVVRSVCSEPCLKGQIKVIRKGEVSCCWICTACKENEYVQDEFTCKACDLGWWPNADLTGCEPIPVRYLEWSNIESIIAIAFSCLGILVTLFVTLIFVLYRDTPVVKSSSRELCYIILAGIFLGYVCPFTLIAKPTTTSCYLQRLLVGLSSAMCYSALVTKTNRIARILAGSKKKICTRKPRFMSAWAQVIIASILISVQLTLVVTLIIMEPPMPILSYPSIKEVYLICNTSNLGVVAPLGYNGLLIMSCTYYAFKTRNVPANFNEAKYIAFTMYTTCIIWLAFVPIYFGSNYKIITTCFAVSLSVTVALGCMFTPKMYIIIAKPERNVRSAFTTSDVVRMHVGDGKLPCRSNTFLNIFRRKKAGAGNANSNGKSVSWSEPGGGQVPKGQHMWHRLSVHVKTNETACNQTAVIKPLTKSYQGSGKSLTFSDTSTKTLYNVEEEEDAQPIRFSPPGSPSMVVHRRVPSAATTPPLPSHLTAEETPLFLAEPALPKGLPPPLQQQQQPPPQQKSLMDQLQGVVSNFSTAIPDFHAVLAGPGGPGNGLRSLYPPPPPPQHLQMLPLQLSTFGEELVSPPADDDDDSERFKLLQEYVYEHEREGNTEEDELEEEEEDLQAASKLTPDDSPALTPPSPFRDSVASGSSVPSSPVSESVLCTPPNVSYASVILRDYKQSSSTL

Kb [µM] | SMILES
30 | CCCCCCc1c(O)noc1C[C@H](N)C(=O)O
> 100 | CCCCCCCCc1c(O)noc1CC(N)C(=O)O (stereo not drawn)

Organism: Rattus norvegicus
Experiment: Excitatory activity in the rat cortical slice model.
Type: functional, organism-based
Conditions: not given
How it was run: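 Rat cortical slice depolarizations evoked by excitatory amino acids; agonists applied 90 s at each concentration, with receptor selectivity checked using NBQX (AMPA) or CPP (NMDA). Poorly soluble compounds tested up to 200 μM.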

SMILES | EC50 [µM]
CCCCCCc1c(O)noc1CC(N)C(=O)O (stereo not drawn) | > 1000
N[C@H](Cc1onc(O)c1-c1ccccc1)C(=O)O | > 1000
CCCCCCc1c(O)noc1C[C@@H](N)C(=O)O | > 1000
Cc1c(O)noc1CC(N)C(=O)O (stereo not drawn) | 18

Next, values leading:

EC50 [µM] | SMILES
590 | NC(Cc1onc(O)c1-c1ccccc1)C(=O)O (stereo not drawn)
> 1000 | CCCCCCc1c(O)noc1C[C@H](N)C(=O)O
> 500 | CCCCCCCCc1c(O)noc1CC(N)C(=O)O (stereo not drawn)
395 | N[C@@H](Cc1onc(O)c1-c1ccccc1)C(=O)O
330 | N[C@@H](Cc1cc(=O)[nH]o1)C(=O)O
630 | CCCCCc1c(O)noc1CC(N)C(=O)O (stereo not drawn)
> 500 | CCCCCCCc1c(O)noc1CC(N)C(=O)O (stereo not drawn)

Molecular target: Metabotropic glutamate receptor 5 (Homo sapiens) (UniProt P41594)
Sequence (P41594 21-1212 limits assumed): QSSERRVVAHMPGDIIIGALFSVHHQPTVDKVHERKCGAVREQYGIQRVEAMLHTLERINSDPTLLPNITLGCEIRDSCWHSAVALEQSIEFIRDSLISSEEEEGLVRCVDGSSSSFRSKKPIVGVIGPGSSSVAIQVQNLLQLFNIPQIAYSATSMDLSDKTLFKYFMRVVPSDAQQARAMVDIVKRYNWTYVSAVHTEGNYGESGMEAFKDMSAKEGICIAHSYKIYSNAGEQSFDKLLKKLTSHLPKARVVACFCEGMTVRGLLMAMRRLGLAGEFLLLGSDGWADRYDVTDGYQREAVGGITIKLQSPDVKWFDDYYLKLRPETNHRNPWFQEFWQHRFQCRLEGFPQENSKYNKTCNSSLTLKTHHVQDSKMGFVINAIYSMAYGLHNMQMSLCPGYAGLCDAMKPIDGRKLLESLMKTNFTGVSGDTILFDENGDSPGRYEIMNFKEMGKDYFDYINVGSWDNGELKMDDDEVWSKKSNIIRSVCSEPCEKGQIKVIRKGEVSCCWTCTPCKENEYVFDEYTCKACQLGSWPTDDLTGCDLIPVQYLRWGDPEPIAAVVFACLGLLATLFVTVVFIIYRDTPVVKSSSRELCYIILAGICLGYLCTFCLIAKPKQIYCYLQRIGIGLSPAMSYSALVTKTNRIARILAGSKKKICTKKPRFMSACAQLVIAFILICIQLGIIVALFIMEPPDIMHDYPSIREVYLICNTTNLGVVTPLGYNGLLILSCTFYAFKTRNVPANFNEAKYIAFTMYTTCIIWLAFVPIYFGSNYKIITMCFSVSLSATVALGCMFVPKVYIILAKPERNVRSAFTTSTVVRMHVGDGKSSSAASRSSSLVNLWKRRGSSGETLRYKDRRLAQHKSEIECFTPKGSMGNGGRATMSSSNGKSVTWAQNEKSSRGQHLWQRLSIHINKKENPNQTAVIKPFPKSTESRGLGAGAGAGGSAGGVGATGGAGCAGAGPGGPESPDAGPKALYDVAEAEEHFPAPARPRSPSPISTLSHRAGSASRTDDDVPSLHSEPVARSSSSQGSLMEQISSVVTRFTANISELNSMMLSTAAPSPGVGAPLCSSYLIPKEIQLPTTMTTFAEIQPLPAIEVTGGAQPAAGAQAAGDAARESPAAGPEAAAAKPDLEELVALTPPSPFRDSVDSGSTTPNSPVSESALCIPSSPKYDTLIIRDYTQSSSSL
Experiment: Antagonist activity against mGlu 5a receptor in chinese hamster ovary cells using secondary messanger assay determined
Type: functional, cell-based
Conditions: Cricetulus griseus
How it was run: as §1

Kb [µM] | SMILES
61 | CCCCCCc1c(O)noc1C[C@H](N)C(=O)O
97 | CCCCc1c(O)noc1C[C@H](N)C(=O)O

Molecular target: Metabotropic glutamate receptor 2 (Homo sapiens) (UniProt Q14416)
Sequence (Q14416 19-872 limits assumed): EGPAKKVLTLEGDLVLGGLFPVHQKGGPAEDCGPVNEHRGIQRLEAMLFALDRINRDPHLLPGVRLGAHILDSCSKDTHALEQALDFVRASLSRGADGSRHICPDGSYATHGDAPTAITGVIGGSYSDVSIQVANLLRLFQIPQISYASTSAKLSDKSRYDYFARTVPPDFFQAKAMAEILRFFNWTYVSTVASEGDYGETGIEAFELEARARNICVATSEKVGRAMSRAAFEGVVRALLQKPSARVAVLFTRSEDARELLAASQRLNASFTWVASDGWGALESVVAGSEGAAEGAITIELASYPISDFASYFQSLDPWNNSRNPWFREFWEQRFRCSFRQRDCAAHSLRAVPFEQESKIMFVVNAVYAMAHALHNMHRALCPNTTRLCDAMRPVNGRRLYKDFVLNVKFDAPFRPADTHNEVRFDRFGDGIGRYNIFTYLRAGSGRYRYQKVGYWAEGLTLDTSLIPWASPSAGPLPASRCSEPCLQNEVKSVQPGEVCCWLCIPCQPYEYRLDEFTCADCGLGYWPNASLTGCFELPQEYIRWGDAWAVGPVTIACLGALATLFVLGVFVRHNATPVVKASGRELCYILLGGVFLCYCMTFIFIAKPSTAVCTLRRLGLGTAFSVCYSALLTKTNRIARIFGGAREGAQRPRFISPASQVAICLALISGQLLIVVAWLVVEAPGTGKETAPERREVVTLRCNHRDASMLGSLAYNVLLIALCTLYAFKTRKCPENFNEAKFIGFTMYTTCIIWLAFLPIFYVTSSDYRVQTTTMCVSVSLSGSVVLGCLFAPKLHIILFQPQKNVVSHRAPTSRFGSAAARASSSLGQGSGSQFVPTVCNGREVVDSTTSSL
Experiment: Antagonist activity against mGlu 2 receptor in chinese hamster ovary cells using secondary messanger assay determined
Type: functional, cell-based
Conditions: Cricetulus griseus
How it was run: as §1

Kb [µM] | SMILES
> 100 | CCCCCCCCc1c(O)noc1CC(N)C(=O)O (stereo not drawn)

Molecular target: Glutamate NMDA receptor
Experiment: Displacement of [3H]CPP from NMDA receptor
Type: protein-complex assay, Rattus norvegicus
Conditions: not given
How it was run: (§2)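 Radioligand displacement using [3H]AMPA (AMPA), [3H]KA (kainate) or [3H]CPP (NMDA) on membrane preparations. Mean ± SEM of at least three independent results; one value estimated. Low-solubility compounds tested only at 200 μM.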

SMILES | IC50 [µM]
CCCCCCc1c(O)noc1CC(N)C(=O)O (stereo not drawn) | > 100
N[C@H](Cc1onc(O)c1-c1ccccc1)C(=O)O | 31
CCCCCCc1c(O)noc1C[C@@H](N)C(=O)O | > 100
CCCCc1c(C[C@H](N)C(=O)O)o[nH]c1=O | > 100

Continued, values first:

IC50 [µM] | SMILES
> 100 | NC(Cc1onc(O)c1-c1ccccc1)C(=O)O (stereo not drawn)
> 100 | CCCCCCc1c(O)noc1C[C@H](N)C(=O)O
> 100 | N[C@@H](Cc1onc(O)c1-c1ccccc1)C(=O)O
> 100 | N[C@@H](Cc1cc(=O)[nH]o1)C(=O)O
> 100 | CCCCCc1c(O)noc1CC(N)C(=O)O (stereo not drawn)
> 100 | CCCCCCCc1c(O)noc1CC(N)C(=O)O (stereo not drawn)

Molecular target: Metabotropic glutamate receptor 4 (Homo sapiens) (UniProt Q14833)
Sequence (Q14833 whole entry): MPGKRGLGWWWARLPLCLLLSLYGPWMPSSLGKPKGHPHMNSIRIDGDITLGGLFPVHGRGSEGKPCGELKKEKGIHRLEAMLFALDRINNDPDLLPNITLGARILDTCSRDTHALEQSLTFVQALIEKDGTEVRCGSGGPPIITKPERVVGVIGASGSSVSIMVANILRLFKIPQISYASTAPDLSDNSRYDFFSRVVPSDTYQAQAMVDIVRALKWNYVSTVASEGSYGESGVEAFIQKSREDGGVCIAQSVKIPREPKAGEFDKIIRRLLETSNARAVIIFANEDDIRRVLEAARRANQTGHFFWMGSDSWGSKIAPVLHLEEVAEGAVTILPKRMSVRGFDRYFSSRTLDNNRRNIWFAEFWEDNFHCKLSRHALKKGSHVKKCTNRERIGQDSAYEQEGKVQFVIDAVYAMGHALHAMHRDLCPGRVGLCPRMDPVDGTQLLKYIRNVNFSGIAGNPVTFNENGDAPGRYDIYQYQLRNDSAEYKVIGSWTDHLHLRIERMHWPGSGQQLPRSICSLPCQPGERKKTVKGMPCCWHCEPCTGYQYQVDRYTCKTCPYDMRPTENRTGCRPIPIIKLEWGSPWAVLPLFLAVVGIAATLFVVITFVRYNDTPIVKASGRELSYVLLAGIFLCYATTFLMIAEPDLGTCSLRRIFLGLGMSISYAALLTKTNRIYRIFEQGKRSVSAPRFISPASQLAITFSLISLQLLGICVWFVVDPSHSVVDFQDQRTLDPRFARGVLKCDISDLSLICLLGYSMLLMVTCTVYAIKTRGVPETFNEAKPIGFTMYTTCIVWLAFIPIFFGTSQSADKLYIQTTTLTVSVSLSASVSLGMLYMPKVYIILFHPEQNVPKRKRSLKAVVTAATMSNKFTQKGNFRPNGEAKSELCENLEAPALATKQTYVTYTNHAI
Experiment: Antagonist activity against mGlu 4a receptor in chinese hamster ovary cells using secondary messanger assay determined
Type: functional, cell-based
Conditions: Cricetulus griseus
How it was run: as §1

Kb [µM] | SMILES
> 100 | CCCCCCCCc1c(O)noc1CC(N)C(=O)O (stereo not drawn)

Molecular target: Glutamate receptor ionotropic, kainate
Experiment: Binding affinity for Ionotropic glutamate receptor kainate by [3H]-kainic acid displacement
Type: protein-complex assay, Rattus norvegicus
Conditions: not given
How it was run: as §2

SMILES | IC50 [µM]
CCCCCCc1c(O)noc1CC(N)C(=O)O (stereo not drawn) | > 100
N[C@H](Cc1onc(O)c1-c1ccccc1)C(=O)O | > 100
CCCCCCc1c(O)noc1C[C@@H](N)C(=O)O | > 100
CCCCc1c(C[C@H](N)C(=O)O)o[nH]c1=O | > 100

Next, values leading:

IC50 [µM] | SMILES
> 100 | NC(Cc1onc(O)c1-c1ccccc1)C(=O)O (stereo not drawn)
> 100 | CCCCCCc1c(O)noc1C[C@H](N)C(=O)O
> 100 | N[C@@H](Cc1onc(O)c1-c1ccccc1)C(=O)O
> 100 | N[C@@H](Cc1cc(=O)[nH]o1)C(=O)O
> 100 | CCCCCc1c(O)noc1CC(N)C(=O)O (stereo not drawn)
> 100 | CCCCCCCc1c(O)noc1CC(N)C(=O)O (stereo not drawn)

Molecular target: Glutamate receptor ionotropic, AMPA (Rattus norvegicus, UniProt P19490+P19491+P19492+P19493)
Experiment: Binding affinity for AMPA receptor using [3H]AMPA
Type: protein-complex assay
Conditions: not given
How it was run: as §2

SMILES | IC50 [µM]
CCCCCCc1c(O)noc1CC(N)C(=O)O (stereo not drawn) | > 100
N[C@H](Cc1onc(O)c1-c1ccccc1)C(=O)O | > 100
CCCCCCc1c(O)noc1C[C@@H](N)C(=O)O | > 100
CCCCc1c(C[C@H](N)C(=O)O)o[nH]c1=O | 0.48
Cc1c(O)noc1CC(N)C(=O)O (stereo not drawn) | 0.32

Results, then the compound that gave them:

IC50 [µM] | SMILES
39 | NC(Cc1onc(O)c1-c1ccccc1)C(=O)O (stereo not drawn)
> 100 | CCCCCCc1c(O)noc1C[C@H](N)C(=O)O
23 | N[C@@H](Cc1onc(O)c1-c1ccccc1)C(=O)O
0.8 | N[C@@H](Cc1cc(=O)[nH]o1)C(=O)O
11 | CCCCCc1c(O)noc1CC(N)C(=O)O (stereo not drawn)
> 100 | CCCCCCCc1c(O)noc1CC(N)C(=O)O (stereo not drawn)
